ChEMBL document CHEMBL4732140, “Single-step fluorescent probes to detect decrotonylation activity of HDACs through intramolecular reactions” (Eur J Med Chem, 2021)
The source made the active and inactive calls. The rule behind the calls is not given here.

Legend:
[1] = Binding affinity to lysine at 10 uM by fluorescence photometric method
Procedure, shortened: (§1)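 Interferent test: probe at 10 μM treated with each species (amino acids, butylamine) at 100 μM, no enzyme; fluorescence spectra of the reaction mixtures recorded (excitation 480 nm).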

[2] = biological target: T1, NAD-dependent protein deacetylase sirtuin-2 (Homo sapiens) (UniProt Q8IXJ6); assay: Substrate activity at recombinant human SIRT2 assessed as decrotonylation by measuring increase in fluorescence intensity at 10 uM measured after 3 hrs in presence of NAD+ by fluorescence photometric method relative to control
T1 sequence (whole entry): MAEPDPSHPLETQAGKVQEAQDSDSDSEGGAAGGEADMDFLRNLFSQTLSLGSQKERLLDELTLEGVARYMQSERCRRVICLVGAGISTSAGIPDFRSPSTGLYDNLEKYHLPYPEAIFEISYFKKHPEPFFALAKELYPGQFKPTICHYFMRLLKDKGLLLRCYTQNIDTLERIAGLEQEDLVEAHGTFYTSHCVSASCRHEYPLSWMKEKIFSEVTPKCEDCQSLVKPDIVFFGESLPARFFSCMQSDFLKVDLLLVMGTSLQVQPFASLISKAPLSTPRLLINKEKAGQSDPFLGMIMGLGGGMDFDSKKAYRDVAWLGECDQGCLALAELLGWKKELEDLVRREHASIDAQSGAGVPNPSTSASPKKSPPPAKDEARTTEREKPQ
Procedure, shortened: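 Probe (10 μM) incubated 3 h at 37 °C with recombinant Sirt2 (40 ng/μl) and 200 μM NAD+ in 20 mM HEPES pH 8.0 with salts. Emission scanned 510–600 nm (excitation 480 nm, slit 5 nm). Signal compared with controls lacking enzyme and/or NAD+, and with probe alone; fold increase derived.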

[3] = biological target: T1, NAD-dependent protein deacetylase sirtuin-2 (Homo sapiens); assay: Substrate activity at recombinant human SIRT2 assessed as decrotonylation by measuring increase in fluorescence intensity at 10 uM in presence of NAD+ by fluorescence photometric method; conditions: time hrs <=3, TDE = time-dependent effect
Procedure, shortened: (§2)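 Recombinantly expressed, purified sirtuin (40 ng/μl) incubated with probe (10 μM, from 5 mM DMSO stock) and NAD+ at 37 °C in 20 mM HEPES pH 8.0 with 1 mM MgCl2, 2.7 mM KCl, 150 mM NaCl. Fluorescence read with excitation 480 nm, emission 545 nm.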

[4] = Binding affinity to cysteine at 10 uM by fluorescence photometric method; procedure, shortened: as §1
[5] = biological target: NAD-dependent protein deacylase sirtuin-5, mitochondrial (Homo sapiens) (UniProt Q9NXA8); assay: Substrate activity at recombinant human SIRT5 assessed as decrotonylation by measuring increase in fluorescence intensity at 10 uM in presence of NAD+ by fluorescence photometric method; procedure, shortened: as §2
[6] = biological target: NAD-dependent protein deacylase sirtuin-6 (Homo sapiens) (UniProt Q8N6T7); assay: Substrate activity at recombinant human SIRT6 assessed as decrotonylation by measuring increase in fluorescence intensity at 10 uM in presence of NAD+ by fluorescence photometric method; procedure, shortened: as §2
[7] = biological target: T2, NAD-dependent protein deacetylase sirtuin-1 (Homo sapiens) (UniProt Q96EB6); assay: Substrate activity at recombinant human SIRT1 assessed as decrotonylation by measuring increase in fluorescence intensity at 10 uM in presence of NAD+ by fluorescence photometric method; procedure, shortened: as §2
T2 sequence (whole entry): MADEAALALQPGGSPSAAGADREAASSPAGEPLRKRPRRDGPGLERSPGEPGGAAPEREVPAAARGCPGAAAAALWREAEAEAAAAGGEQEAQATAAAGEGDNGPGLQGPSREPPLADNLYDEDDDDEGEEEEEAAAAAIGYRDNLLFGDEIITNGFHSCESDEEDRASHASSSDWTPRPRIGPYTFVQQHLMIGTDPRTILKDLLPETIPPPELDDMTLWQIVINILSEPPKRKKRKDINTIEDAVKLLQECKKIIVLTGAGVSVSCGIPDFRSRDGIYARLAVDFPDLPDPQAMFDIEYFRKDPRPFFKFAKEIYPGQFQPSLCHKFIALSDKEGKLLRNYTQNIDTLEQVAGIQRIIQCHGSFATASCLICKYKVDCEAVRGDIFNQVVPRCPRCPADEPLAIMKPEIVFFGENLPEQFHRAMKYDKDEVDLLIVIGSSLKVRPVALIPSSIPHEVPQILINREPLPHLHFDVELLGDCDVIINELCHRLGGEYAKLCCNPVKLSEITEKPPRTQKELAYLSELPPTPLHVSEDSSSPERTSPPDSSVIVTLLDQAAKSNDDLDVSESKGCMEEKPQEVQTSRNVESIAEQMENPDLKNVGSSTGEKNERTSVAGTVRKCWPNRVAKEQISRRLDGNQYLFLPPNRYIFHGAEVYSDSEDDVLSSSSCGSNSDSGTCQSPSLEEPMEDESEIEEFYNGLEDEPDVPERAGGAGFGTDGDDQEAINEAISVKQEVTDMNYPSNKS

[8] = biological target: T3, NAD-dependent protein deacetylase sirtuin-3, mitochondrial (Homo sapiens) (UniProt Q9NTG7); assay: Substrate activity at recombinant human SIRT3 assessed as decrotonylation by measuring increase in fluorescence intensity at 10 uM in presence of NAD+ by fluorescence photometric method; procedure, shortened: as §2
T3 sequence (whole entry): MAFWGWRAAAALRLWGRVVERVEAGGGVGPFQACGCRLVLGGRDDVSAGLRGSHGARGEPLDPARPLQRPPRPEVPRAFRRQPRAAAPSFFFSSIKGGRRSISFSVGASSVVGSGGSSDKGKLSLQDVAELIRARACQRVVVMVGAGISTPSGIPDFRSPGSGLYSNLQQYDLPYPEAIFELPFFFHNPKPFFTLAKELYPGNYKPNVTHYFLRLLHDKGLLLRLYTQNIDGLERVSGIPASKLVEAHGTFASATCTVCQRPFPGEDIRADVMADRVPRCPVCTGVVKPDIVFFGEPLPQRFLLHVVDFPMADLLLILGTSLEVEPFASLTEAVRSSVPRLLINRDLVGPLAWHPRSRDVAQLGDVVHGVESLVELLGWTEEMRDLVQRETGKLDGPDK

[9] = biological target: T1, NAD-dependent protein deacetylase sirtuin-2 (Homo sapiens); assay: Substrate activity at recombinant human SIRT2 assessed as decrotonylation by measuring absorption peak for formation of N-NBD at 10 uM measured after 3 hrs in presence of NAD+ by UV-VS absorption spectra analysis
Procedure, shortened: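 Probe (10 μM, from 5 mM DMSO stock) reacted with recombinant purified Sirt2 (40 ng/μl) and 200 μM NAD+ in 20 mM HEPES pH 8.0 (1 mM MgCl2, 2.7 mM KCl, 150 mM NaCl) at 37 °C for 3 h. Absorbance spectra collected from 300 to 550 nm before and after the reaction.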

[10] = Binding affinity to histidine at 10 uM by fluorescence photometric method; procedure, shortened: as §1

NAD-dependent protein deacylase sirtuin-5, mitochondrial (Homo sapiens), sequence (Q9NXA8 37-310 limits assumed): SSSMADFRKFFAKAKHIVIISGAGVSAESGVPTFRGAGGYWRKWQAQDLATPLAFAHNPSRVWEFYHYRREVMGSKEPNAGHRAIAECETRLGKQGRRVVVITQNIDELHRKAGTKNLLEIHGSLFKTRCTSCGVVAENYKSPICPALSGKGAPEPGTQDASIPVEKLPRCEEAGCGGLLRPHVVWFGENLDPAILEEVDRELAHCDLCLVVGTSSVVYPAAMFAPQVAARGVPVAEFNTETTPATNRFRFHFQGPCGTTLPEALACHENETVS
NAD-dependent protein deacylase sirtuin-6 (Homo sapiens), sequence (Q8N6T7 whole entry): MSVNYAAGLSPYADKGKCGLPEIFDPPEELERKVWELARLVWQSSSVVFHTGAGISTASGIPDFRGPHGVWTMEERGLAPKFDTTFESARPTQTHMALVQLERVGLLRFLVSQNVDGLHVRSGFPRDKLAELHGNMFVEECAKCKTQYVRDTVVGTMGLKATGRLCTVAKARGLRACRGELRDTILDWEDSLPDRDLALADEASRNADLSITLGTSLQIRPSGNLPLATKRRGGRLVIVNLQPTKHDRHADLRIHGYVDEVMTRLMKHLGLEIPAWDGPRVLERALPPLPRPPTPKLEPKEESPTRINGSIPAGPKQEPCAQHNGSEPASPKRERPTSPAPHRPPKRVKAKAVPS

Row | Compound | Activity [1] | fold change (FC) [2] | Activity [3] | Activity [4] | Activity [5] | Activity [6] | Activity [7] | Activity [8] | Activity [9] [nm] | Activity [10]
1 | C/C=C/C(=O)NCCCC[C@H](NC(=O)OC(C)(C)C)C(=O)NCCOCCOc1ccc([N+](=O)[O-])c2nonc12 | inactive | 5 | Tde | inactive | inactive | inactive | Active | inactive | 480 | inactive
2 | C/C=C/C(=O)NCCCC[C@H](NC(=O)CNC(=O)[C@H](CC(C)C)NC(C)=O)C(=O)NCCOCCOc1ccc([N+](=O)[O-])c2nonc12 | – | – | – | – | inactive | inactive | Active | inactive | – | –
